The values that follow come from ChEMBL document CHEMBL1151714 (J Med Chem, 2008).

Structures are written as SMILES. Calls of active or inactive are those of the source. The rule behind the calls is not given here.

Series [1] relates to MDA-MB-231. As to the kind of experiment: Reversal of human XIAP BIR3-mediated suppression of cytochrome c-induced caspase-3/-7 activity in human MDA-MB-231 cell lysate by cell free functional assay. An outline of the steps:
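Caspase-3/-7 in cell lysates was activated by adding cytochrome c and dATP. Recombinant XIAP BIR3 protein at 0.5 μM was used to suppress activation, and recovery of caspase-3/-7 activity was measured across compound doses. Activity was read at the 30-minute time point and expressed relative to maximum activation.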

The test system of series [2] is MDA-MB-231. As to the kind of experiment: Induction of cIAP1 degradation in human MDA-MB-231 cells at 10 nM after 24 hrs by Western blotting. It counts as functional, cell-based. The procedure, abridged:
(§1)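 MDA-MB-231 cells were exposed to a range of concentrations for 24 hours. Whole-cell levels of cIAP-1, cleaved PARP and cleaved caspase-3 were then probed by Western blot.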

Series [3] concerns MDA-MB-231. Nature of the series: Induction of PARP cleavage in human MDA-MB-231 cells at 100 nM after 24 hrs by Western blotting. In kind it is functional, cell-based. The procedure, abridged: as §1
For orientation: Immunoblotting shows a protein as a band on a membrane.

For series [4], the system named is MDA-MB-231. As to the kind of experiment: Induction of caspase 3 processing in human MDA-MB-231 cells at 100 nM after 24 hrs by Western blotting. In kind it is functional, cell-based. An outline of the steps: as §1
The subject of series [5] is Rattus norvegicus. As to the kind of experiment: Cmax in Sprague-Dawley rat at 30 mg/kg, po. In kind it is ADME, organism-based. Set-up: dose 30 mg/kg, route oral. Particulars: in vivo.
Series [6] relates to Rattus norvegicus. As to the kind of experiment: Half life in Sprague-Dawley rat at 30 mg/kg, po. In kind it is ADME, organism-based. Conditions: in vivo. Set-up: dose 30 mg/kg, route oral. The procedure, abridged: (§2)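 Rat pharmacokinetics after a single oral dose. Compounds were given at 25 or 30 mg/kg. Cmax, elimination half-life and AUC(0-∞) were determined, and oral bioavailability was calculated. Values are reported as mean ± deviation.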

Series [7] has as its system Rattus norvegicus. Nature of the series: AUC (0 to infinity) in Sprague-Dawley rat at 30 mg/kg, po. In kind it is ADME, organism-based, Plasma. Particulars: in vivo. Set-up: dose 30 mg/kg, route oral, time infinity. The procedure, abridged:
(§3)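 Rats were given a single oral dose of 25 or 30 mg/kg. Maximum plasma concentration (Cmax), elimination half-life and AUC(0-∞) were derived. Oral bioavailability was also reported.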

Series [8] relates to Rattus norvegicus. As to the kind of experiment: Bioavailability in Sprague-Dawley rat at 30 mg/kg, po. In kind it is ADME, organism-based. Conditions: in vivo. The procedure, abridged: as §2
Series [9] addresses Baculoviral IAP repeat-containing protein 3 (Homo sapiens, UniProt Q13489). As to the kind of experiment: Displacement of fluorescently tagged SM5F from human cIAP-2 BIR3 expressed in Escherichia coli BL21 cells by fluorescence polarization assay. A general note: Polarisation of emitted light reports the rotation of a fluorescent probe.
In series [10] the test system is Rattus norvegicus. Nature of the series: Cmax in Sprague-Dawley rat at 25 mg/kg, po. In kind it is ADME, organism-based. More on the design: dose 25 mg/kg, route oral. Particulars: in vivo.
For series [11], the system named is Rattus norvegicus. Nature of the series: Half life in Sprague-Dawley rat at 25 mg/kg, po. In kind it is ADME, organism-based. Set-up: dose 25 mg/kg, route oral. Particulars: in vivo. An outline of the steps:
as §2

The subject of series [12] is Rattus norvegicus. Nature of the series: AUC (0 to infinity) in Sprague-Dawley rat at 25 mg/kg, po. In kind it is ADME, organism-based, Plasma. Set-up: time infinity, dose 25 mg/kg, route oral. Particulars: in vivo. The procedure, abridged: as §3
The subject of series [13] is Rattus norvegicus. As to the kind of experiment: Bioavailability in Sprague-Dawley rat at 25 mg/kg, po. It counts as ADME, organism-based. Conditions: in vivo. An outline of the steps: as §2
The subject of series [14] is MDA-MB-231. Nature of the series: cells. Conditions: Homo sapiens, MDA-MB-231, 96 h.

Baculoviral IAP repeat-containing protein 3, sequence (Q13489 whole entry): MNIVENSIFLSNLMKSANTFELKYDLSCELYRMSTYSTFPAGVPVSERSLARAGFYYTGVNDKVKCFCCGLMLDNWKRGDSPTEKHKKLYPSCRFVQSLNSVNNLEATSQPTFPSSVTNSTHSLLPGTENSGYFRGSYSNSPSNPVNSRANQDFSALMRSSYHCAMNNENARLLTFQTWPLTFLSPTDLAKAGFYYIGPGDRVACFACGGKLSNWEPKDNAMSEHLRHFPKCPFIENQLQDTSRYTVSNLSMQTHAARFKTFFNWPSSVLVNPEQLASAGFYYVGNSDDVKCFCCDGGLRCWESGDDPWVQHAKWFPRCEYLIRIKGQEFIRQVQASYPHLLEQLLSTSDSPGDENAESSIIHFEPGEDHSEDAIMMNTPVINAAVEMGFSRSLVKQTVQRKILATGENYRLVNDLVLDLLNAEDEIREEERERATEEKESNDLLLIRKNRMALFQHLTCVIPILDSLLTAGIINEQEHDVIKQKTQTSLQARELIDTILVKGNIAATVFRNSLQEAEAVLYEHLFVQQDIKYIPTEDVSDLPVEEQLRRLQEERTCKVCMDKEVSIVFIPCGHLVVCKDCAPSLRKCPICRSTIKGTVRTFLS

With `CN[C@@H](C)C(=O)N[C@H]1CN(C(=O)Cc2ccccc2)CC[C@H]2CC[C@@H](C(=O)NC(c3ccccc3)c3ccccc3)N2C1=O.Cl`, in the series with MDA-MB-231 [1], the Activity result is “Dose-dependent effect”. Further, the outcome in the series with MDA-MB-231 [2], with MDA-MB-231 [3] and in the series with MDA-MB-231 [4] was Active. The peak level in the series on Rattus norvegicus [5] (Cmax) was 0.532 µM. The molecule further returned a t1/2 in the series with Rattus norvegicus [6] of 4.7 h. Moreover, in the series on Rattus norvegicus [7], the AUC worked out at 1985 µg/L. In the series with Rattus norvegicus [8], this molecule gave an F of 24%.
In the case of `CN[C@@H](C)C(=O)N[C@H]1CN(Cc2ccccc2)CC[C@H]2CC[C@@H](C(=O)NC(c3ccccc3)c3ccccc3)N2C1=O`, in series [9], the Ki (commonly a dissociation constant, usually derived from enzyme kinetics or from competition with a known ligand) is 0.0098 µM.
With `CN[C@@H](C)C(=O)N[C@H]1CCCC[C@H]2CC[C@@H](C(=O)NC(c3ccccc3)c3ccccc3)N2C1=O.Cl`, the highest level in the series with Rattus norvegicus [10] (Cmax) was 0.545 µM. Moreover, the t1/2 in the series with Rattus norvegicus [11] turned out to be 1.7 h. In the series on Rattus norvegicus [12], the AUC is 482 µg/L. Also, the F with Rattus norvegicus [13] came out at 14%.
Consider `CN[C@@H](C)C(=O)N[C@H]1CN(C)CC[C@H]2CC[C@@H](C(=O)NC(c3ccccc3)c3ccccc3)N2C1=O`, for which affinity in series [9] was put at a Ki of 0.0175 µM.
On to `CN[C@@H](C)C(=O)N[C@H]1CNCC[C@H]2CC[C@@H](C(=O)NC(c3ccccc3)c3ccccc3)N2C1=O`, for which the affinity in series [9] corresponds to a Ki of 0.0046 µM. In addition, in the series on MDA-MB-231 [14], the half-maximal inhibitory concentration (IC50) (usually the concentration that inhibits the measured activity by half) was 0.89 µM.
